According to ChEMBL document CHEMBL4699494, “Design, synthesis and evaluation of novel indirubin-based N-hydroxybenzamides, N-hydroxypropenamides and N-hydroxyheptanamides as histone deacetylase inhibitors and antitumor agents” (Bioorg Med Chem Lett, 2020):
Structures can show the parent of a compound that is named as a salt. The source made the active and inactive calls. No cut-off for these calls is given here.

Legend:
NCI-H23 [1] = assay: Cytotoxicity against human NCI-H23 cells by colorimetric method; format: functional, cell-based
PC-3 = assay: Cytotoxicity against human PC3 cells by colorimetric method; format: functional, cell-based
SW-620 [2] = assay: Cytotoxicity against human SW620 cells by colorimetric method; format: functional, cell-based
Histone deacetylase 2 = Histone deacetylase 2 (Homo sapiens, UniProt Q92769); assay: Inhibition of HDAC2 (unknown origin)
Histone deacetylase 2, sequence (Q92769 whole entry): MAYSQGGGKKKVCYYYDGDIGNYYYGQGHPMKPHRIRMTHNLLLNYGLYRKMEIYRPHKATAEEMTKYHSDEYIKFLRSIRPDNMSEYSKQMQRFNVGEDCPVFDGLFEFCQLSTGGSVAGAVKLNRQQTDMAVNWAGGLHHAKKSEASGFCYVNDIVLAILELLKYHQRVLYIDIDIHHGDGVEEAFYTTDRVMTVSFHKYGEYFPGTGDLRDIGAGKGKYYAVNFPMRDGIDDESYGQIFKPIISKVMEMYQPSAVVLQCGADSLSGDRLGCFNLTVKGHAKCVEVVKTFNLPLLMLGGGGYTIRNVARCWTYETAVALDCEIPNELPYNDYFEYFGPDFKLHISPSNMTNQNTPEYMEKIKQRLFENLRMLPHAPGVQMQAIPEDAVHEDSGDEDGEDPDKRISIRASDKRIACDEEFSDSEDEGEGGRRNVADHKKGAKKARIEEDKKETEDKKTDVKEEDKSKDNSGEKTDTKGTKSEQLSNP

SW-620 [3] = assay: Induction of cell cycle arrest in human SW-620 cells assessed as accumulation at G0/G1 phase by flow cytometry; format: functional, cell-based
Homo sapiens = organism: Homo sapiens; assay: Selectivity index, ratio of IC50 for HDAC2 (unknown origin) to IC50 for HDAC6 (unknown origin)
NCI-H23 [4] = assay: Potency index, ratio of adriamycin IC50 to compound IC50 for human NCI-H23 cells by colorimetric method; format: functional
How it was run: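 Growth inhibition of cancer cells read by a colorimetric method with slight modifications. IC50 is the concentration giving 50% reduction in cell growth, computed by the Probits method and averaged over three independent experiments. The index is the reference drug's IC50 divided by the compound's IC50 in the same cell line.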

Histone deacetylase = assay: Inhibition of HDAC in human HeLa nuclear extract using fluoroscence-labeled acetylated peptide as substrate by fluorometric assay; format: subcellular, Nucleus
[5] = target: T1, Protein deacetylase HDAC6 (Homo sapiens, UniProt Q9UBN7); assay: Inhibition of HDAC6 (unknown origin)
T1 sequence (Q9UBN7 whole entry): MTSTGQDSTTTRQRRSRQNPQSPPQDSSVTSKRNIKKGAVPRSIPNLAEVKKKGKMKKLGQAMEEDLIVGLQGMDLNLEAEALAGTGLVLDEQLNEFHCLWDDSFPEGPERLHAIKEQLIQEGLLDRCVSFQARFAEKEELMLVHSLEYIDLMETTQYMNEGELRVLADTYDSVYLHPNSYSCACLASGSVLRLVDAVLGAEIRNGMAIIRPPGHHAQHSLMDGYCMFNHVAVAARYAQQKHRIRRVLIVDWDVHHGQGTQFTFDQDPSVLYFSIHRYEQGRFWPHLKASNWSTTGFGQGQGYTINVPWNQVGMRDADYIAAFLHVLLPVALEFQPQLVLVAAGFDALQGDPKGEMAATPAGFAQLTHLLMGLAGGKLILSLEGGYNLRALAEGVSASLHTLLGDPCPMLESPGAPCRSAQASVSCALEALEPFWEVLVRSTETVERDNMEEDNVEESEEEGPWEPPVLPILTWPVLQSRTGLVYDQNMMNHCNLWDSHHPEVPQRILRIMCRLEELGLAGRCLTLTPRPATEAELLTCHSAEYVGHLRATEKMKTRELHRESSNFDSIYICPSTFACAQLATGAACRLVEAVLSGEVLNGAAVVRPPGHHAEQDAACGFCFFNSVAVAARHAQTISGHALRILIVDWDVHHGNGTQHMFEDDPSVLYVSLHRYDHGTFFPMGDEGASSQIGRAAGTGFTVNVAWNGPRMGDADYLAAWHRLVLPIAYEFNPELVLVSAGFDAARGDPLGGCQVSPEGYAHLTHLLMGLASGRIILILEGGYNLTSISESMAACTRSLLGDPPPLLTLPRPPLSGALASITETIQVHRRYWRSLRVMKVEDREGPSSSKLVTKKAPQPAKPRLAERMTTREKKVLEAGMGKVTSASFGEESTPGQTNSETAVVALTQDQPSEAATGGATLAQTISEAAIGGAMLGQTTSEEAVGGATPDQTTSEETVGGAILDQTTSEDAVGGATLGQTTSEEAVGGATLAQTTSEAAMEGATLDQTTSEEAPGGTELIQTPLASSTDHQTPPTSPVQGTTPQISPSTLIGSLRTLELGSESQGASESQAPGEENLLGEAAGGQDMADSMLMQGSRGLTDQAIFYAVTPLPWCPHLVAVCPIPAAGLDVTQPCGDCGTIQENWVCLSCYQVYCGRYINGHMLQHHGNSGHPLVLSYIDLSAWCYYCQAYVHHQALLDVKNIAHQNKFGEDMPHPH

SW-620 [6] = assay: Induction of apoptosis in human SW620 cells assessed as early apoptotic cells by flow cytometry; format: functional, cell-based
SW-620 [7] = assay: Induction of cell cycle arrest in human SW-620 cells assessed as accumulation at S phase by flow cytometry; format: functional, cell-based

SMILES	IC50 (Histone deacetylase 2) [nM]	Ratio IC50 (Homo sapiens)	IC50 (Histone deacetylase) [nM]	IC50 [5] [nM]	IC50 (NCI-H23 [1]) [nM]	IC50 (PC-3) [nM]	IC50 (SW-620 [2]) [nM]	Activity (SW-620 [3])	Ratio IC50 (NCI-H23 [4])	Activity (SW-620 [6])	Activity (SW-620 [7])
O=C(NO)c1ccc(CN2C(=O)/C(=C3\Nc4ccccc4\C3=N/O)c3ccccc32)cc1	205	29	195	7	70	60	70	Active	<=10	–	–
O=C(/C=C/c1ccc(CN2C(=O)/C(=C3\Nc4ccccc4\C3=N/O)c3cc(Cl)ccc32)cc1)NO	–	–	318	–	7	60	80	–	<=10	–	–
O=C(CCCCCCC(=O)Nc1ccccc1)NO	–	–	–	–	–	–	–	–	–	Active	–
O=C(/C=C/c1ccc(CN2C(=O)/C(=C3\Nc4ccccc4\C3=N/O)c3cccc(Cl)c32)cc1)NO	–	–	604	–	50	90	60	–	<=10	–	–
O=C1Nc2ccccc2/C1=C1/Nc2ccccc2/C1=N\O	–	–	–	–	11200	15800	13500	–	–	–	–
O=C(/C=C/c1ccc(CN2C(=O)/C(=C3\Nc4ccccc4\C3=N/O)c3ccccc32)cc1)NO	–	–	95	–	9	50	50	Active	<=10	Active	Active
O=C(/C=C/c1ccc(CN2C(=O)/C(=C3\Nc4ccccc4\C3=N/O)c3cc(F)ccc32)cc1)NO	–	–	422	–	8	50	50	–	<=10	–	–
O=C(/C=C/c1ccc(CN2C(=O)/C(=C3\Nc4ccccc4\C3=N/O)c3cc(Br)ccc32)cc1)NO	–	–	183	–	9	90	60	–	<=10	–	–
COc1cccc2c1C(=O)c1c(O)c3c(c(O)c1C2=O)C[C@@](O)(C(=O)CO)C[C@@H]3O[C@H]1C[C@H](N)[C@H](O)[C@H](C)O1 [DOXORUBICIN HYDROCHLORIDE]	–	–	–	–	90	90	90	–	–	–	–
O=C(NO)c1ccc(CN2C(=O)/C(=C3\Nc4ccccc4\C3=N/O)c3cccc(Cl)c32)cc1	88	–	71	49	60	60	90	–	<=10	–	–

Now from value to molecule, other results behind:

IC50 (Histone deacetylase 2) [nM]	Ratio IC50 (Homo sapiens)	IC50 (Histone deacetylase) [nM]	IC50 [5] [nM]	SMILES	IC50 (NCI-H23 [1]) [nM]	IC50 (PC-3) [nM]	IC50 (SW-620 [2]) [nM]	Activity (SW-620 [3])	Ratio IC50 (NCI-H23 [4])	Activity (SW-620 [6])	Activity (SW-620 [7])
–	–	14	–	O=C(CCCCCCN1C(=O)/C(=C2\Nc3ccccc3\C2=N/O)c2cc(F)ccc21)NO	8	12	80	–	<=10	–	–
–	–	7	–	O=C(CCCCCCN1C(=O)/C(=C2\Nc3ccccc3\C2=N/O)c2cccc(Cl)c21)NO	50	30	90	–	<=10	–	–
–	–	22	–	O=C(CCCCCCN1C(=O)/C(=C2\Nc3ccccc3\C2=N/O)c2ccccc21)NO	90	50	90	–	<=10	Active	–
–	–	3	–	O=C(CCCCCCN1C(=O)/C(=C2\Nc3ccccc3\C2=N/O)c2cc(Cl)ccc21)NO	30	90	60	–	<=10	–	–
–	–	5	–	COc1ccc2c(c1)/C(=C1/Nc3ccccc3/C1=N\O)C(=O)N2Cc1ccc(/C=C/C(=O)NO)cc1	50	30	40	–	<=10	–	–
21	–	5	20	Cc1ccc2c(c1)/C(=C1/Nc3ccccc3/C1=N\O)C(=O)N2Cc1ccc(C(=O)NO)cc1	10	90	30	–	<=10	–	–
–	–	18	–	Cc1ccc2c(c1)/C(=C1/Nc3ccccc3/C1=N\O)C(=O)N2CCCCCCC(=O)NO	10	80	50	–	<=10	–	–
187	11.7	174	16	O=C(NO)c1ccc(CN2C(=O)/C(=C3\Nc4ccccc4\C3=N/O)c3cc(Cl)ccc32)cc1	50	50	60	–	<=10	–	–
31	–	25	30	COc1ccc2c(c1)/C(=C1/Nc3ccccc3/C1=N\O)C(=O)N2Cc1ccc(C(=O)NO)cc1	90	30	40	–	<=10	–	–
–	–	4	–	O=C(CCCCCCN1C(=O)/C(=C2\Nc3ccccc3\C2=N/O)c2cc(Br)ccc21)NO	9	30	90	–	<=10	–	–
75	–	39	24	O=C(NO)c1ccc(CN2C(=O)/C(=C3\Nc4ccccc4\C3=N/O)c3cc(Br)ccc32)cc1	7	50	70	–	<=10	–	–
–	–	20	–	Cc1ccc2c(c1)/C(=C1/Nc3ccccc3/C1=N\O)C(=O)N2Cc1ccc(/C=C/C(=O)NO)cc1	10	60	50	–	<=10	–	–
194	4.5	218	43	O=C(NO)c1ccc(CN2C(=O)/C(=C3\Nc4ccccc4\C3=N/O)c3cc(F)ccc32)cc1	30	50	20	–	<=10	–	–
–	–	21	–	COc1ccc2c(c1)/C(=C1/Nc3ccccc3/C1=N\O)C(=O)N2CCCCCCC(=O)NO	70	50	30	–	<=10	–	–
